Experiments:
Details in all cases: stereoisomer not certain
UniProt Q8VGZ2 = target: T1, UniProt Q8VGZ2
T1 sequence (whole entry): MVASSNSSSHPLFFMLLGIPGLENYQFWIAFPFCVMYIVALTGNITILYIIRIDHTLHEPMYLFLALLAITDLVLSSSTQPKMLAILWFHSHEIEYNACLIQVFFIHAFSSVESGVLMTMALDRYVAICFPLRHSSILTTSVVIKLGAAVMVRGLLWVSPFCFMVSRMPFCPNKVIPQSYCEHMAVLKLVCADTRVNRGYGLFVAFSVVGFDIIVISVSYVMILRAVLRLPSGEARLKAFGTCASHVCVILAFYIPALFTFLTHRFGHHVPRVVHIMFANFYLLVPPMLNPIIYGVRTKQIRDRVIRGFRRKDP
Method in brief: (§1)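 Assay methods differ from source to source, frequently being transient luciferase assays in mammalian cell lines. For each receptor–molecule pair, the label responsive (active) applies when the original authors judged the measured signal statistically different from baseline, and non-responsive (inactive) applies otherwise.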

UniProt Q8VGZ7 = target: T2, UniProt Q8VGZ7
T2 sequence (whole entry): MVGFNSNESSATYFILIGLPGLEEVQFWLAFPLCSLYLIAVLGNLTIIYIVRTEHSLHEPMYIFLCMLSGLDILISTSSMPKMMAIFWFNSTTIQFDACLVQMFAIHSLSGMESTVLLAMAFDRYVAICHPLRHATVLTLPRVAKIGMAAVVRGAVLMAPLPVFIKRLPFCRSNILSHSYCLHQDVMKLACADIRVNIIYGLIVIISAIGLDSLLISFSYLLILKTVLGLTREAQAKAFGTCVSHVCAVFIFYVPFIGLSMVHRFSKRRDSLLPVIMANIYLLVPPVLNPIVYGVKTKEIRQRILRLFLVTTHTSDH
Method in brief: as §1

UniProt Q8VH16 = target: T3, UniProt Q8VH16
T3 sequence (whole entry): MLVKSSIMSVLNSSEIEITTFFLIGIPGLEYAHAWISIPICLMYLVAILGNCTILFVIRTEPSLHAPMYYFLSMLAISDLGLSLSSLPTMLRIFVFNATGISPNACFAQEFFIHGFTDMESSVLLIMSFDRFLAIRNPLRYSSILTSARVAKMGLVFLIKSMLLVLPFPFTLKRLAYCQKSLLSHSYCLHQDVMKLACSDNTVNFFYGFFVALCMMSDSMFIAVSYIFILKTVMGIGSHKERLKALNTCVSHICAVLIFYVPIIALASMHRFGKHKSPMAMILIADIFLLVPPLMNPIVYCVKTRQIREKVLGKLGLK
Method in brief: as §1

UniProt Q8VH20 = target: T4, UniProt Q8VH20
T4 sequence (whole entry): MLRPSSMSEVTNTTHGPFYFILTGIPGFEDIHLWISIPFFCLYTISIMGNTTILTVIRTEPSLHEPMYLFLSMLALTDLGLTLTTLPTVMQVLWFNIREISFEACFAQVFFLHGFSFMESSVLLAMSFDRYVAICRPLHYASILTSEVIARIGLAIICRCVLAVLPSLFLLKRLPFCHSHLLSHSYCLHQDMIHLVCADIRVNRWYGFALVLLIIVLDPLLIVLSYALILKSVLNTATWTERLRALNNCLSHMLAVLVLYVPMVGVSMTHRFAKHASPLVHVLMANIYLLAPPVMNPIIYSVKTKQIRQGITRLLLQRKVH
Method in brief: as §1

UniProt Q8VH21 = target: T5, UniProt Q8VH21
T5 sequence (whole entry): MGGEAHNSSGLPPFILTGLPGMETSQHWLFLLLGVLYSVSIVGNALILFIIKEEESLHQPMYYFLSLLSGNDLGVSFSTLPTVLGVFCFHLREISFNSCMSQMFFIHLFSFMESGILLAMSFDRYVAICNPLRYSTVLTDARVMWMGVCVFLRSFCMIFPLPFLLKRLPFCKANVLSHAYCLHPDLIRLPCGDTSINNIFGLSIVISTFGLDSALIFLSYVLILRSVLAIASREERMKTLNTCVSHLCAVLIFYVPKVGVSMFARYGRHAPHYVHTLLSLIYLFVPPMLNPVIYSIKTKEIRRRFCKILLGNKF
Method in brief: as §1

UniProt Q924H8 = target: T6, UniProt Q924H8
T6 sequence (whole entry): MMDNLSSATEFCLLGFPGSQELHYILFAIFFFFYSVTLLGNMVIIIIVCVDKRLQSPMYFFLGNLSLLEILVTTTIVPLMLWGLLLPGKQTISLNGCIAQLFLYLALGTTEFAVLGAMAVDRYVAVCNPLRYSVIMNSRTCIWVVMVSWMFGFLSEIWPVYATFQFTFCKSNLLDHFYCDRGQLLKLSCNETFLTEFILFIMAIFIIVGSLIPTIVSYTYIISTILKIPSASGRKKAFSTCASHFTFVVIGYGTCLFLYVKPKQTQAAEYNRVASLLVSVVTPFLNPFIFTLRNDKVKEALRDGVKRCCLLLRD
Method in brief: as §1

Measured: odorant receptor agonist call

C=C1C2CCC(C2)C1(C)C (stereo not given)
inactive: all assays above

O=C(O)C1CCC1
active: UniProt Q8VH21
inactive: all other assays above

CCSSCC
inactive: all assays above

C1CCOC1
inactive: all assays above

CCCCCC(C=O)=Cc1ccccc1
inactive: all assays above
